B1: Osa-1-4 twister ribozyme (parent)
chain: CCGCCUAACACUGCCAAUGCCGGUCCCAAGCCCGGAUAAAAGUGGAGGGGGCGG

The variants in this series derive from B1. Put plainly: self-cleavage, relative activity (ratio to wild type); higher = more cleavage; co-transcriptional. The essentials: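 A DNA template for a 54-nucleotide Oryza sativa twister ribozyme was synthesised with 97 % wild-type base and 1 % of each other base at the 48 positions downstream of the cleavage site. It was transcribed in vitro for 2 h at 37 °C, allowing co-transcriptional self-cleavage, then reverse-transcribed with a template-switching oligonucleotide, PCR-amplified and deep-sequenced. Cleavage status was scored from reads with or without upstream sequence. Relative activity is fraction cleaved normalised to wild type.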
For the variant CCGCCUAACACUGCCAAUGCCGGUCCCAAUCCCGGAUAAAAGUGGAGCGGGCGG [G30U G48C], the self-cleavage stood at 0.02.

For the variant CCGCCUAACACUGCCAAUGCCGGUCCCAAUCCCGGAUAAAAGUGGAGAGGGCGG [G30U G48A], the self-cleavage was determined as 0.02.

For the variant CCGCCUAACACUGCCAAUGCCGGUCCCAAUCCCGGAUAAAAGUGGAGUGGGCGG [G30U G48U], the self-cleavage was 0.02.

As for CCGCCUAACACUGCCAAUGCCGGUCCCAAGACCGCAUAAAAGUGGAGGGGGCGG [C31A G35C], the self-cleavage came to 0.03.

CCGCCUAACACUGCCAAUGCCGGUCCCAAGACCGAAUAAAAGUGGAGGGGGCGG [C31A G35A]: the self-cleavage was determined as 0.05.

As to CCGCCUAACACUGCCAAUGCCGGUCCCAAGACCGUAUAAAAGUGGAGGGGGCGG [C31A G35U], the self-cleavage was 0.05.

Regarding CCGCCUAACACUGCCAAUGCCAGUCCCAAGACCGGAUAAAAGUGGAGGGGGCGG [C31A G22A], the self-cleavage was determined as 0.04.

Turning to CCGCCUAACACUGCCAAUGCCUGUCCCAAGACCGGAUAAAAGUGGAGGGGGCGG [C31A G22U], the self-cleavage was 0.04.

As to CCGCCUAACACUGCCAAUGCCCGUCCCAAGACCGGAUAAAAGUGGAGGGGGCGG [C31A G22C], the self-cleavage stood at 0.02.

Consider CCGCCUAACACUGCCAAUGCCGGUCCCAAAACCGGAUAAAAGUGGAGGGGGCGG [C31A G30A], for which the self-cleavage is 0.02.

Turning to CCGCCUAACACUGCCAAUGCCGGUCCCAACACCGGAUAAAAGUGGAGGGGGCGG [C31A G30C], the self-cleavage was 0.03.

For CCGCCUAACACUGCCAAUGCCGGUCCCAAUACCGGAUAAAAGUGGAGGGGGCGG [C31A G30U], the self-cleavage turned out to be 0.01.

With CCGCCUAACACUGCCAAUGCCGGUCCCAAUCCCGGAUAAAAGUGGAGGGGUCGG [G30U G51U], the self-cleavage was determined as 0.03.

For the variant CCGCCUAACACUGCCAAUGCCGGUCCCAAUCCCGGAUAAAAGUGGAGGGGACGG [G30U G51A], the self-cleavage amounted to 0.05.

As for CCGCCUAACACUGCCAAUGCCGGUCCCAAUCCCGGAUAAAAGUGGAGGGGCCGG [G30U G51C], the self-cleavage stood at 0.03.

Take CCGCCUAACACUGCCAAUGCCGGUCCCAAGAUCGGAUAAAAGUGGAGGGGGCGG [C31A C32U]: the self-cleavage was 0.01.

For CCGCCUAACACUGCCAAUGCCGGUCCCAAGAACGGAUAAAAGUGGAGGGGGCGG [C31A C32A], the self-cleavage worked out at 0.04.

On to CCGCCUAACACUGCCAAUGCCGGUCCCAAGAGCGGAUAAAAGUGGAGGGGGCGG [C31A C32G], for which the self-cleavage came to 0.02.

As to CCGCCUAACACUGCCAAUGCCGGUCCCAAGACCGGAUAAAAGUGAAGGGGGCGG [C31A G45A], the self-cleavage was found to be 0.02.

With CCGCCUAACACUGCCAAUGCCGGUCCCAAGACCGGAUAAAAGUGUAGGGGGCGG [C31A G45U], the self-cleavage worked out at 0.02.

For the variant CCGCCUAACACUGCCAAUGCCGGUCCCAAGACCGGAUAAAAGUGCAGGGGGCGG [C31A G45C], the self-cleavage was 0.01.

Consider CCGCCUAACACUGCCAAUGCCGGUCCCAAGACCGGAUAAAAGUGGAGAGGGCGG [C31A G48A], for which the self-cleavage was determined as 0.02.

For the variant CCGCCUAACACUGCCAAUGCCGGUCCCAAUCCCGCAUAAAAGUGGAGGGGGCGG [G30U G35C], the self-cleavage was 0.03.

On to CCGCCUAACACUGCCAAUGCCGGUCCCAAUCCCGAAUAAAAGUGGAGGGGGCGG [G30U G35A], for which the self-cleavage is 0.04.

On to CCGCCUAACACUGCCAAUGCCGGUCCCAAUCCCGUAUAAAAGUGGAGGGGGCGG [G30U G35U], for which the self-cleavage is 0.04.

In the case of CCGCCUAACACUGCCAAUGCCGCUCCCAAGACCGGAUAAAAGUGGAGGGGGCGG [C31A G23C], the self-cleavage was 0.02.

For CCGCCUAACACUGCCAAUGCCGUUCCCAAGACCGGAUAAAAGUGGAGGGGGCGG [C31A G23U], the self-cleavage was found to be 0.02.

Turning to CCGCCUAACACUGCCAAUGCCGAUCCCAAGACCGGAUAAAAGUGGAGGGGGCGG [C31A G23A], the self-cleavage amounted to 0.03.

As to CCGCCUAACACUGCCAAUGCCGGUCCCAAUCCCGGAUAAAAGUAGAGGGGGCGG [G30U G44A], the self-cleavage amounted to 0.04.

As to CCGCCUAACACUGCCAAUGCCGGUCCCAAUCCCGGAUAAAAGUUGAGGGGGCGG [G30U G44U], the self-cleavage came out at 0.05.

For CCGCCUAACACUGCCAAUGCCGGUCCCAAUCCCGGAUAAAAGUCGAGGGGGCGG [G30U G44C], the self-cleavage stood at 0.04.

Take CCGCCUAACACUGCCAACGCCGGUCCCAAUCCCGGAUAAAAGUGGAGGGGGCGG [G30U U18C]: the self-cleavage was found to be 0.04.

On to CCGCCUAACACUGCCAAAGCCGGUCCCAAUCCCGGAUAAAAGUGGAGGGGGCGG [G30U U18A], for which the self-cleavage was found to be 0.03.

CCGCCUAACACUGCCAAGGCCGGUCCCAAUCCCGGAUAAAAGUGGAGGGGGCGG [G30U U18G]: the self-cleavage is 0.04.

As for CCGCCUAACACUGCCAAUGCCGGUCCCAAGACCGGAUAAAAGUGGAGGGGGCGG [C31A], the self-cleavage turned out to be 0.04.

Turning to CCGCCUAACACUGCCAAUGCCGGUCCCAAUCCCGGAAAAAAGUGGAGGGGGCGG [G30U U37A], the self-cleavage is 0.02.

For the variant CCGCCUAACACUGCCAAUGCCGGUCCCAAUCCCGGACAAAAGUGGAGGGGGCGG [G30U U37C], the self-cleavage is 0.04.

Take CCGCCUAACACUGCCAAUGCCGGUCCCAAUCCCGGAGAAAAGUGGAGGGGGCGG [G30U U37G]: the self-cleavage amounted to 0.04.

CCGCCUAAAACUGCCAAUGCCGGUCCCAAGACCGGAUAAAAGUGGAGGGGGCGG [C31A C9A]: the self-cleavage is 0.02.

Take CCGCCUAAGACUGCCAAUGCCGGUCCCAAGACCGGAUAAAAGUGGAGGGGGCGG [C31A C9G]: the self-cleavage is 0.04.

CCGCCUAAUACUGCCAAUGCCGGUCCCAAGACCGGAUAAAAGUGGAGGGGGCGG [C31A C9U]: the self-cleavage came to 0.03.

For the variant CCGCCUAACACUGCCAAUCCCGGUCCCAAGACCGGAUAAAAGUGGAGGGGGCGG [C31A G19C], the self-cleavage came out at 0.02.

With CCGCCUAACACUGCCAAUACCGGUCCCAAGACCGGAUAAAAGUGGAGGGGGCGG [C31A G19A], the self-cleavage is 0.04.

On to CCGCCUAACACUGCCAAUUCCGGUCCCAAGACCGGAUAAAAGUGGAGGGGGCGG [C31A G19U], for which the self-cleavage was 0.02.

Turning to CCGCCUAACACUCCCAAUGCCGGUCCCAAGACCGGAUAAAAGUGGAGGGGGCGG [C31A G13C], the self-cleavage worked out at 0.01.

Regarding CCGCCUAACACUACCAAUGCCGGUCCCAAGACCGGAUAAAAGUGGAGGGGGCGG [C31A G13A], the self-cleavage turned out to be 0.01.

Consider CCGCCUAACACUUCCAAUGCCGGUCCCAAGACCGGAUAAAAGUGGAGGGGGCGG [C31A G13U], for which the self-cleavage came out at 0.02.

As to CCGCCUAACACUGCCAAUGCCGGUCCCAAUCCCGGAUAAAAGUGCAGGGGGCGG [G30U G45C], the self-cleavage was found to be 0.02.

(Values after the RNAGym collection of RNA variant scans (doi:10.1002/anie.201605470).)
